Assays:
[1] = Volume of distribution at steady state in mouse at 3 mg/kg, iv; type: ADME, organism-based; set-up: dose 3 mg/kg, route intravenous; details: in vivo, read-out: Vdss
In short: (§1)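 Animals (n = 3/group; male mouse, Sprague-Dawley rat, beagle dog, cynomolgus monkey) got a single iv dose in dimethyl isosorbide/ethanol/PEG400/D5W (10%/15%/35%/40%) at 1 mL/kg. Heparinized blood was drawn via an indwelling carotid cannula from predose to 48 h. Plasma was assayed by LC/MS/MS (LLOQ 1 ng/mL, linear 1–2500 ng/mL). Parameters came from noncompartmental analysis of mean profiles using measured doses.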

[2] = AUC (0 to infinity) in Sprague-Dawley rat at 3 mg/kg, po; type: ADME, organism-based; set-up: time infinity, dose 3 mg/kg, route oral; details: plasma
In short: (§2)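 Single oral dose, n = 3/group. Heparinized carotid-cannula blood was sampled at predose, 0.25, 0.5, 1, 1.5, 2, 4, 8, 12 and 24 h. Plasma levels were measured by LC/MS/MS (LLOQ 1 ng/mL). AUC and bioavailability were derived by noncompartmental analysis of mean concentration–time profiles against the iv arm.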

[3] = Half life in mouse at 3 mg/kg, iv; type: ADME, organism-based; set-up: dose 3 mg/kg, route intravenous; details: in vivo; in short: as §1
[4] = Volume of distribution at steady state in beagle dog at 0.9 mg/kg, iv; type: ADME, organism-based, Canis lupus familiaris; set-up: dose 0.9 mg/kg, route intravenous; details: in vivo, read-out: Vdss; in short: as §1
[5] = Half life in beagle dog at 0.9 mg/kg, iv; type: ADME, organism-based, Canis lupus familiaris; set-up: dose 0.9 mg/kg, route intravenous; details: in vivo; in short: as §1
[6] = Volume of distribution at steady state in Cynomolgus monkey at 0.8 mg/kg, iv; type: ADME, organism-based, Macaca fascicularis; set-up: dose 0.8 mg/kg, route intravenous; details: in vivo, read-out: Vdss; in short: as §1
Canis familiaris [7] = assay: AUC (0 to infinity) in beagle dog at 3.8 mg/kg, po; details: in vivo
Canis familiaris [8] = assay: Oral bioavailability in beagle dog at 3.8 mg/kg; details: in vivo
[9] = Clearance in mouse at 3 mg/kg, iv; type: ADME, organism-based; set-up: dose 3 mg/kg, route intravenous; details: in vivo; in short: as §1
[10] = target: Cystic fibrosis transmembrane conductance regulator (Homo sapiens, UniProt P13569, F508DEL); assay: Potentiation of human CFTR F508del mutant expressed in mouse NIH-3T3 cells after 30 mins by fluorescent voltage sensing optical assay; type: cell-based, NIH3T3
In short: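 NIH-3T3 fibroblasts stably expressing human F508del-CFTR were held 16–24 h at 27 °C to correct misfolding. Cells were washed in NaCl/HEPES bath, pH 7.4, then loaded with voltage-sensing dyes plus compound for 30 min at room temperature. Cl−-free bath with forskolin was added once, and membrane potential change was read by fluorescence. EC50 is mean ± SD of at least three determinations.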

Cytochrome P450 2E1 = Cytochrome P450 2E1 (Homo sapiens, UniProt P05181); assay: Inhibition of CYP2E1 (unknown origin); type: ADME
[11] = Half life in Cynomolgus monkey at 0.8 mg/kg, iv; type: ADME, organism-based, Macaca fascicularis; set-up: dose 0.8 mg/kg, route intravenous; details: in vivo; in short: as §1
[12] = Clearance in Cynomolgus monkey at 0.8 mg/kg, iv; type: ADME, organism-based, Macaca fascicularis; set-up: dose 0.8 mg/kg, route intravenous; details: in vivo; in short: as §1
[13] = test system: Cystic fibrosis transmembrane conductance regulator (Homo sapiens), P13569 [F508del]; assay: Potentiation of human CFTR F508del mutant expressed in mouse NIH-3T3 cells at 30 uM after 30 mins by fluorescent voltage sensing optical assay relative to VRT-532; type: cell-based; details: NIH3T3
In short: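 Same F508del-CFTR NIH-3T3 membrane-potential assay: 27 °C correction for 16–24 h, dye plus compound for 30 min at room temperature, then forskolin in Cl−-free bath. Compounds below 50% activity at 30 μM were not titrated. Their response at 30 μM is given as % of VRT-532.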

[14] = AUC (0 to infinity) in Sprague-Dawley rat at 1.57 mg/kg, iv; type: ADME, organism-based; set-up: time infinity, dose 1.57 mg/kg, route intravenous; details: plasma
In short: (§3)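 Male Sprague−Dawley rats, n = 3/group, single iv dose in dimethyl isosorbide/ethanol/PEG400/D5W (10%/15%/35%/40%) at 1 mL/kg. Carotid cannula blood at predose, 5, 15, 30, 45 min and 1, 2, 4, 6, 8, 12, 24, 36, 48 h. Plasma levels by LC/MS/MS (LLOQ 1 ng/mL, linear 1–2500 ng/mL). Noncompartmental analysis of mean profiles using measured doses.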

[15] = Volume of distribution at steady state in Sprague-Dawley rat at 1.57 mg/kg, iv; type: ADME, organism-based; set-up: dose 1.57 mg/kg, route intravenous; details: in vivo, read-out: Vdss; in short: as §1
[16] = Clearance in Sprague-Dawley rat at 1.57 mg/kg, iv; type: ADME, organism-based; set-up: dose 1.57 mg/kg, route intravenous; details: in vivo; in short: as §1
[17] = Half life in Sprague-Dawley rat at 1.57 mg/kg, iv; type: ADME, organism-based; set-up: dose 1.57 mg/kg, route intravenous; details: in vivo; in short: as §1
[18] = Volume of distribution at steady state in Sprague-Dawley rat at 1.29 mg/kg, iv; type: ADME, organism-based; set-up: dose 1.29 mg/kg, route intravenous; details: in vivo, read-out: Vdss; in short: as §1
[19] = Clearance in Sprague-Dawley rat at 1.29 mg/kg, iv; type: ADME, organism-based; set-up: dose 1.29 mg/kg, route intravenous; details: in vivo; in short: as §1
[20] = AUC (0 to infinity) in Sprague-Dawley rat at 1.29 mg/kg, iv; type: ADME, organism-based; set-up: dose 1.29 mg/kg, route intravenous, time infinity; details: plasma; in short: as §3
[21] = Half life in Sprague-Dawley rat at 1.29 mg/kg, iv; type: ADME, organism-based; set-up: dose 1.29 mg/kg, route intravenous; details: in vivo; in short: as §1
[22] = Binding affinity to ligand-gated chloride channel (unknown origin); set-up: species or system Homo sapiens
[23] = target: GABA-A receptor; benzodiazepine site (Homo sapiens); assay: Binding affinity to GABAA receptor (unknown origin)
[24] = Clearance in beagle dog at 1 mg/kg, iv; type: ADME, organism-based, Canis lupus familiaris; set-up: dose 1 mg/kg, route intravenous; details: in vivo; in short: as §1
[25] = Volume of distribution at steady state in Sprague-Dawley rat at 2.5 mg/kg, iv; type: ADME, organism-based; set-up: dose 2.5 mg/kg, route intravenous; details: in vivo, read-out: Vdss; in short: as §1
[26] = Clearance in Sprague-Dawley rat at 2.5 mg/kg, iv; type: ADME, organism-based; set-up: dose 2.5 mg/kg, route intravenous; details: in vivo; in short: as §1
[27] = Half life in beagle dog at 1 mg/kg, iv; type: ADME, organism-based, Canis lupus familiaris; set-up: dose 1 mg/kg, route intravenous; details: in vivo; in short: as §1
[28] = Half life in Sprague-Dawley rat at 2.5 mg/kg, iv; type: ADME, organism-based; set-up: dose 2.5 mg/kg, route intravenous; details: in vivo; in short: as §1
[29] = Volume of distribution at steady state in beagle dog at 1 mg/kg, iv; type: ADME, organism-based, Canis lupus familiaris; set-up: dose 1 mg/kg, route intravenous; details: in vivo, read-out: Vdss; in short: as §1
[30] = Oral bioavailability in Sprague-Dawley rat at 2.5 mg/kg; type: ADME, organism-based; details: in vivo; in short: as §2

Cystic fibrosis transmembrane conductance regulator, sequence (P13569 as listed by the source): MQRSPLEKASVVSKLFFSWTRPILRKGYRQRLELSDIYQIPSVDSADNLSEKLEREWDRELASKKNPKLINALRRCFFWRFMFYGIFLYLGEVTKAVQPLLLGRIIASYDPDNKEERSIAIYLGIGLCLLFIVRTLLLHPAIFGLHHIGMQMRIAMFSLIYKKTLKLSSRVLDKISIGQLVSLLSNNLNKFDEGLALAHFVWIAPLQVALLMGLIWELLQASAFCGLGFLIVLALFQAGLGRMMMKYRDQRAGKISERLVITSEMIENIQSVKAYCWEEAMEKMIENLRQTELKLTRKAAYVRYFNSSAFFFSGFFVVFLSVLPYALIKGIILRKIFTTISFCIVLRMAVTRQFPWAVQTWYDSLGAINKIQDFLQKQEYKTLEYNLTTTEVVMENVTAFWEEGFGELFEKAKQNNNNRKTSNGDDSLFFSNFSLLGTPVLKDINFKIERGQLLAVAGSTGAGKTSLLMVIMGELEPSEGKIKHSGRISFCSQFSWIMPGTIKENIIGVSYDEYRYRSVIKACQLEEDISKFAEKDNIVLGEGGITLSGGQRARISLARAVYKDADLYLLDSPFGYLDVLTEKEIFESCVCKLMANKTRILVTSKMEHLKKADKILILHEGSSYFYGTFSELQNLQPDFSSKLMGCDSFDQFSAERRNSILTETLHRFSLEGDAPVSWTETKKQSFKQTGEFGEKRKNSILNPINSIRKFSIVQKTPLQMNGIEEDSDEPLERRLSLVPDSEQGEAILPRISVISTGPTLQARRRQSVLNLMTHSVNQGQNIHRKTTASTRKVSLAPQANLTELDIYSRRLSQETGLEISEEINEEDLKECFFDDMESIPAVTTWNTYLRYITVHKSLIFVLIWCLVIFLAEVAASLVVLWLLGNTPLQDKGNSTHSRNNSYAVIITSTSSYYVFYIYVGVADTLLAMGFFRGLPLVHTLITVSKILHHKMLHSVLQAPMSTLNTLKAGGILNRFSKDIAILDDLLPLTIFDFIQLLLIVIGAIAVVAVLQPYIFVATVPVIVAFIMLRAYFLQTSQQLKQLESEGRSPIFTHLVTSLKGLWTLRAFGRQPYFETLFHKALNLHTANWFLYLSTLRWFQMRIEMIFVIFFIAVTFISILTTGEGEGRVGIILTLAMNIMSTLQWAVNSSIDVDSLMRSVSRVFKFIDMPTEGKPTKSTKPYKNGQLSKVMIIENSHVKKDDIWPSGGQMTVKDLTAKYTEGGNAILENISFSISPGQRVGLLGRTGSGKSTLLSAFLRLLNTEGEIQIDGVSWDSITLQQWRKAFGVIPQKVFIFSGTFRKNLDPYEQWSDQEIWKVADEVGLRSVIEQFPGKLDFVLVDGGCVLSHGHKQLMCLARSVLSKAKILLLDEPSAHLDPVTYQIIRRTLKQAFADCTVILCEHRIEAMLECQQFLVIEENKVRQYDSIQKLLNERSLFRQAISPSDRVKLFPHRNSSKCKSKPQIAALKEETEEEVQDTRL
Cystic fibrosis transmembrane conductance regulator (Homo sapiens), P13569 [F508del], sequence (P13569 as listed by the source): as above
Cytochrome P450 2E1, sequence (P05181 whole entry): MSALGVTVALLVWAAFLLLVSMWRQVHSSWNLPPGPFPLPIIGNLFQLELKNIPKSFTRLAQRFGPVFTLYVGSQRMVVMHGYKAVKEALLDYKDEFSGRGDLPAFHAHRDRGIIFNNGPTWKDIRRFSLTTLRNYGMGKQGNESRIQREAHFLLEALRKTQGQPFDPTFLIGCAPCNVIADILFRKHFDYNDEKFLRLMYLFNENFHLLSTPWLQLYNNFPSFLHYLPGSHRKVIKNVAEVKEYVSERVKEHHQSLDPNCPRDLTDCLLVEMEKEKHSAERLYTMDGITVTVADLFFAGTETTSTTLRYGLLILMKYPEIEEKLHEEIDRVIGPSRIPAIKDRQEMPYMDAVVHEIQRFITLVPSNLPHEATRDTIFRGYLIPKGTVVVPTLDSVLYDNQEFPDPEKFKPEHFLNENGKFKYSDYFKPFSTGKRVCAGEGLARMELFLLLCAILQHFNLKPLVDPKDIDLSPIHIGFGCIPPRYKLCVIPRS

CC(C)(C)c1cc(C(C)(C)C)c(NC(=O)c2c[nH]c3ccccc3c2=O)cc1O [IVACAFTOR]
Vd [1]: 2.8 L/kg | AUC(0-inf) [2]: 4800 ng·h/mL | half-life [3]: 1.3 h | Vd [4]: 0.7 L/kg | half-life [5]: 13 h | Vd [6]: 2.2 L/kg | AUC (Canis familiaris [7]): 13500 ng·h/mL | F (Canis familiaris [8]): 43% | clearance [9]: 20 mL/min/kg | EC50 [10]: 3 nM | IC50 (Cytochrome P450 2E1): > 20000 nM | half-life [11]: 6.7 h | clearance [12]: 7.4 mL/min/kg

O=C(c1cnccc1O)N(Cc1ccccc1)Cc1ccccc1
Activity [13]: 2%

CC(=O)Nc1cc(NC(=O)c2c[nH]c3ccccc3c2=O)ccc1C(C)(C)C
Activity [13]: 24%

O=C(Nc1ccc2c(c1)NCC2)c1c[nH]c2ccccc2c1=O
EC50 [10]: 400 nM

CC(C)(C)c1ccc(NC(=O)c2c[nH]c3ccccc3c2=O)cc1S(N)(=O)=O
EC50 [10]: 5100 nM

O=c1c(CNc2ccc3cc[nH]c3c2)c[nH]c2ccccc12
Activity [13]: 1%

CC(C)c1ccc(NC(=O)c2c[nH]c3ccccc3c2=O)cc1N
EC50 [10]: 300 nM

O=C(Nc1ccc2[nH]ccc2c1)c1c[nH]c2ccccc2c1=O
EC50 [10]: 6100 nM

CCc1cc2cc[nH]c2cc1NC(=O)c1c[nH]c2ccccc2c1=O
EC50 [10]: 20 nM

CCc1c[nH]c2cc(NC(=O)c3c[nH]c4ccccc4c3=O)ccc12
EC50 [10]: 100 nM

CC(C)(C)c1cc(F)c(NC(=O)c2c[nH]c3ccccc3c2=O)cc1O
AUC(0-inf) [14]: 520 ng·h/mL | Vd [15]: 2.9 L/kg | EC50 [10]: 2 nM | clearance [16]: 62.9 mL/min/kg | half-life [17]: 1.1 h

Cn1ccc2ccc(NC(=O)c3c[nH]c4ccccc4c3=O)cc21
EC50 [10]: 6400 nM

O=C(Oc1ccc2cc[nH]c2c1)c1c[nH]c2ccccc2c1=O
Activity [13]: 19%

Cn1cc(C(=O)N(Cc2ccccc2)Cc2ccccc2)c(=O)c2ccccc21
Activity [13]: 37%

Cc1ccc(NC(=O)c2c[nH]c3ccccc3c2=O)cc1N
EC50 [10]: 6000 nM

CCc1ccccc1NC(=O)c1c[nH]c2ccccc2c1=O
EC50 [10]: 200 nM

N#CCc1ccccc1NC(=O)c1c[nH]c2ccccc2c1=O
EC50 [10]: 8500 nM

CCc1ccc(NC(=O)c2c[nH]c3ccccc3c2=O)cc1N
EC50 [10]: 1700 nM

O=C(Nc1ccc2cc[nH]c2n1)c1c[nH]c2ccccc2c1=O
Activity [13]: 13%

Nc1cccc(NC(=O)c2c[nH]c3ccccc3c2=O)c1
EC50 [10]: 6900 nM

CC(C)(C)c1ccc(NC(=O)c2c[nH]c3ccccc3c2=O)cc1O
Vd [18]: 2.9 L/kg | EC50 [10]: 3 nM | clearance [19]: 85.6 mL/min/kg | AUC(0-inf) [20]: 260 ng·h/mL | half-life [21]: 0.7 h

O=C(c1ccc2ccccc2c1O)N(Cc1ccccc1)Cc1ccccc1
EC50 [10]: 3500 nM

CC(C)(C)c1ccc(NC(=O)c2c[nH]c3ccccc3c2=O)cc1
EC50 [10]: 100 nM

O=C(Nc1ccc2cc[nH]c2c1)c1c[nH]c2ccccc2c1=O
IC50 [22]: 100 nM | IC50 [23]: 100 nM | clearance [24]: 17 mL/min/kg | Vd [25]: 2.4 L/kg | clearance [26]: 28 mL/min/kg | half-life [27]: 0.9 h | EC50 [10]: 100 nM | half-life [28]: 1.3 h | Vd [29]: 1.6 L/kg | bioavailability [30]: 11%
